# Calls of active or inactive are those of the source. The rule behind the calls is not given here.
# Experiments:
# MDA-MB-468 = assay: Induction of cell cycle arrest in human MDA-MB-468 cells assessed as increase in sub-2n cell population measured upto 5000 nM measured for 7 to 10 days by propidium iodide staining based flow cytometric analysis; format: functional; settings: time 7-10 day
# Rec1 = assay: Induction of cell cycle arrest in human REC1 cells assessed as increase in 2n cell population measured upto 5000 nM measured for 3 days by propidium iodide staining based flow cytometric analysis; format: functional; settings: time 3.0 day
# Z-138 [1] = assay: Induction of cell cycle arrest in human Z138 cells assessed as decrease in 2n cell population measured upto 1000 nM measured for 2 to 5 days by propidium iodide staining based flow cytometric analysis; format: functional; settings: time 2-5 day
# Z-138 [2] = assay: Antitumor activity against human Z138 cells xenografted in mouse at 25 to 50 mg/kg, po qd measured at 14 to 21 days; format: functional, organism-based; settings: dose lower […], dose upper 50.0 mg/kg, time 14-21 day
# OE33 = assay: Antiproliferative activity against human OE33 cells assessed as cell growth inhibition incubated for 10 days; format: functional; settings: OE33, 240 h, time 10 day
# NCI-H661 = assay: Antiproliferative activity against human NCI-H661 cells assessed as cell growth inhibition incubated for 10 days; format: functional; settings: NCI-H661, 240 h, time 10 day
# T98G = assay: Antiproliferative activity against human T98G cells assessed as cell growth inhibition incubated for 10 days; format: functional; settings: 240 h, time 10 day
# CRO-AP2 = assay: Antiproliferative activity against human CRO-AP2 cells assessed as cell growth inhibition incubated for 10 days; format: functional; settings: CRO-AP2, 240 h, time 10 day
# Procedure, shortened: (§1)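 Outsourced panel run in 384-well plates. Cells were grown in RPMI-1640/10% FBS or a special medium at 37°C, 5% CO2. Compound was added 24 h after seeding as a 10-point, 3.16-fold series in 0.1% DMSO. Medium was refreshed and cells re-dosed at 168 h, with a time-zero plate kept. At 240 h cells were fixed, nuclei stained and imaged. gIC50 is growth midway between untreated and time zero, from a 4-parameter fit.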
# SJRH30 = assay: Antiproliferative activity against human SJRH30 cells assessed as cell growth inhibition incubated for 10 days; format: functional; settings: SJRH30, 240 h, time 10 day
# SCC-9 = assay: Antiproliferative activity against human SCC-9 cells assessed as cell growth inhibition incubated for 10 days; format: functional; settings: SCC-9, 240 h, time 10 day
# SK-OV-3 = assay: Antiproliferative activity against human SK-OV-3 cells assessed as cell growth inhibition incubated for 10 days; format: functional; settings: SK-OV-3, 240 h, time 10 day
# C32 = assay: Antiproliferative activity against human C32 cells assessed as cell growth inhibition incubated for 10 days; format: functional; settings: C32, 240 h, time 10 day
# Procedure, shortened: (§2)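 Cells kept in RPMI-1640 with 10% FBS, 2 mM L-alanyl-L-glutamine and 1 mM Na pyruvate (or a special medium) at 37°C, 5% CO2. Compound added 24 h after seeding, 10 concentrations in 3.16-fold dilution, 0.1% DMSO final. Medium replaced and cells re-dosed at 168 h; 240 h incubation. Nuclei fixed, dye-stained and imaged. gIC50 = growth midway between untreated and time-zero cell counts, from a 4-parameter fit.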
# LS-1034 = assay: Antiproliferative activity against human LS1034 cells assessed as cell growth inhibition incubated for 10 days; format: functional; settings: LS-1034, 240 h, time 10 day
# [3] = target: Protein arginine N-methyltransferase 5 (Homo sapiens) (UniProt O14744); assay: Inhibition of PRMT5 in human Z138 cells expressing full length MDM4 assessed as effect on p53 level at 1 uM incubated for 4 days by Western blot analysis; format: cell-based; settings: time 4.0 day
# EM-2 = assay: Antiproliferative activity against human EM-2 cells assessed as cell growth inhibition incubated for 10 days; format: functional; settings: EM-2, 240 h, time 10 day; procedure, shortened: as §1
# SW982 = assay: Antiproliferative activity against human SW982 cells assessed as cell growth inhibition incubated for 10 days; format: functional; settings: SW982, 240 h, time 10 day
# D283 Med = assay: Antiproliferative activity against human D283 Med cells assessed as cell growth inhibition incubated for 10 days; format: functional; settings: 240 h, time 10 day; procedure, shortened: as §1
# CGTH-W-1 = assay: Antiproliferative activity against human CGTH-W-1 cells assessed as cell growth inhibition incubated for 10 days; format: functional; settings: CGTH-W-1, 240 h, time 10 day; procedure, shortened: as §2
# DK-MG = assay: Antiproliferative activity against human DK-MG cells assessed as cell growth inhibition incubated for 10 days; format: functional; settings: 240 h, time 10 day; procedure, shortened: as §1
# COR-L105 = assay: Antiproliferative activity against human COR-L105 cells assessed as cell growth inhibition incubated for 10 days; format: functional; settings: COR-L105, 240 h, time 10 day; procedure, shortened: as §1
# A498 = assay: Antiproliferative activity against human A498 cells assessed as cell growth inhibition incubated for 10 days; format: functional; settings: A498, 240 h, time 10 day; procedure, shortened: as §2
# A 172 = assay: Antiproliferative activity against human A-172 cells assessed as cell growth inhibition incubated for 6 days by celltiter-glo assay; format: functional; settings: A 172, 144 h, time 6 day
# SW1353 = assay: Antiproliferative activity against human SW1353 cells assessed as cell growth inhibition incubated for 10 days; format: functional; settings: SW1353, 240 h, time 10 day
# ES-2 = assay: Antiproliferative activity against human ES2 cells assessed as cell growth inhibition incubated for 10 days; format: functional; settings: ES-2, 240 h, time 10 day; procedure, shortened: as §1
# A-431 = assay: Antiproliferative activity against human A-431 cells assessed as cell growth inhibition incubated for 10 days; format: functional; settings: A-431, 240 h, time 10 day; procedure, shortened: as §2
# [4] = Antiproliferative activity against human OE21 cells assessed as cell growth inhibition incubated for 10 days; format: functional; settings: OE21, 240 h, time 10 day
# SW872 = assay: Antiproliferative activity against human SW872 cells assessed as cell growth inhibition incubated for 10 days; format: functional; settings: SW872, 240 h, time 10 day
# [5] = target: Protein arginine N-methyltransferase 5 (Homo sapiens) (UniProt O14744); assay: Inhibition of PRMT5 in human Z138 cells expressing full length MDM4 assessed as induction of p21 at 1 uM incubated for 4 days by Western blot analysis; format: cell-based; settings: time 4.0 day
# BeWo = assay: Antiproliferative activity against human BeWo cells assessed as cell growth inhibition incubated for 10 days; format: functional; settings: 240 h, time 10 day; procedure, shortened: as §2
# WI-38 = assay: Antiproliferative activity against human WI-38 cells assessed as cell growth inhibition incubated for 10 days; format: functional; settings: WI-38, 240 h, time 10 day
# Ramos = assay: Antiproliferative activity against human Ramos cells assessed as cell growth inhibition incubated for 10 days; format: functional; settings: 240 h, time 10 day
# [6] = Antiproliferative activity against human Ri-1 cells assessed as cell growth inhibition incubated for 6 days by celltiter-glo assay; format: functional; settings: Ri-1, 144 h, time 6 day
# Procedure, shortened: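 Cells seeded in 384-well plates at an optimized density and held 24 h. CellTiter-Glo luminescence read at Day 0 and Day 6. Four-parameter fit. gIC50 = midpoint of the growth window between DMSO and T0. Curves required ≥1.5 population doublings.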
# NCI-H520 = assay: Antiproliferative activity against human NCI-H520 cells assessed as cell growth inhibition incubated for 10 days; format: functional; settings: NCI-H520, 240 h, time 10 day
# HCT-116 = assay: Antiproliferative activity against human HCT-116 cells assessed as cell growth inhibition incubated for 10 days; format: functional; settings: HCT-116, 240 h, time 10 day; procedure, shortened: as §1
# Detroit 562 = assay: Antiproliferative activity against human Detroit 562 cells assessed as cell growth inhibition incubated for 10 days; format: functional; settings: Detroit 562, 240 h, time 10 day; procedure, shortened: as §1
# Sequence of Protein arginine N-methyltransferase 5 (Homo sapiens) (O14744 whole entry): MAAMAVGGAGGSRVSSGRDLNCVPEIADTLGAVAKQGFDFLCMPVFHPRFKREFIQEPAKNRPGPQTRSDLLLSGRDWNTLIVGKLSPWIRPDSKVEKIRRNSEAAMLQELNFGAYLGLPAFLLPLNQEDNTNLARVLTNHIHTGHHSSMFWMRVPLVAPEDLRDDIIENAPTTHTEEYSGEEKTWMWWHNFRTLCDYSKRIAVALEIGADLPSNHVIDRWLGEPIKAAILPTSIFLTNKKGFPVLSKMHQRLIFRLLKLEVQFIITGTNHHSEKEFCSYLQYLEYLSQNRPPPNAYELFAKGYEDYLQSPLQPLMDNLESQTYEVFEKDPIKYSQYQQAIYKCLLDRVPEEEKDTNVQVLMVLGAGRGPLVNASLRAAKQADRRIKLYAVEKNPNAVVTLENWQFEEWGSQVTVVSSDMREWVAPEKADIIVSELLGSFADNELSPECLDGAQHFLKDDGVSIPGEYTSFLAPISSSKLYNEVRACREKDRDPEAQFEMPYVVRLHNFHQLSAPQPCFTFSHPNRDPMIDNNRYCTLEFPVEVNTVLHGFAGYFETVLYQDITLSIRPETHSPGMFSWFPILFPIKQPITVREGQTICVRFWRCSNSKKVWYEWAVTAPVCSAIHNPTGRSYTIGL
smiles,measurement,setting,value
CC(=O)N1CCC(Nc2cc(C(=O)NC[C@H](O)CN3CCc4ccccc4C3)ncn2)CC1 [PEMRAMETOSTAT],Activity,MDA-MB-468,Active
same,Activity,Rec1,inactive
same,Activity,Z-138 [1],Active
same,Activity,Z-138 [2],Active
O=C(NC[C@H](O)CN1CCc2ccccc2C1)c1ccnc(NC2CCC2)c1,GI50,OE33,231 nM
same,GI50,NCI-H661,152 nM
same,GI50,T98G,27.3 nM
same,GI50,CRO-AP2,250 nM
same,GI50,SJRH30,472 nM
same,GI50,SCC-9,747 nM
same,GI50,SK-OV-3,52.6 nM
same,GI50,C32,14.1 nM
same,GI50,LS-1034,172 nM
same,inhibition,[3],inactive
same,GI50,EM-2,94 nM
same,GI50,SW982,56.7 nM
same,GI50,D283 Med,23.5 nM
same,GI50,CGTH-W-1,82.2 nM
same,GI50,DK-MG,89.5 nM
same,GI50,COR-L105,314 nM
same,GI50,A498,50.7 nM
same,GI50,A 172,590 nM
same,GI50,SW1353,129 nM
same,GI50,ES-2,106 nM
same,GI50,A-431,549 nM
same,GI50,[4],146 nM
same,GI50,SW872,54 nM
same,inhibition,[5],inactive
same,GI50,BeWo,1090 nM
same,GI50,WI-38,18.5 nM
same,GI50,Ramos,546 nM
same,GI50,[6],68 nM
same,GI50,NCI-H520,15.6 nM
same,GI50,HCT-116,166 nM
same,GI50,Detroit 562,104 nM

# Reference: ChEMBL document CHEMBL5653630, “Activation of the p53-MDM4 regulatory axis defines the anti-tumour response to PRMT5 inhibition through its role in regulating cellular splicing” (Sci Rep, 2018)
